Screens (PubChem BioAssay)
Sampled rows, rich in hits. Any-hit rate of the full collection: about 2.4%.
bCat nuc transl – beta-catenin nuclear translocation modulation. HeLa beta-catenin nuclear translocation, immunofluorescence imaging. nuclear translocation activity, % at 5 µM. hit rate 0.3% among 190,000. AID 1665;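 active = nuclear translocation activity above 50% at 5 µM, with a well cell count of 50 or more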;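 also: per-cell ratio of nuclear to cytoplasmic median beta-catenin stain intensity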
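Test system: human HeLa cells, native beta-catenin. Compound dosing: 5 µM primary single dose, 0.1% DMSO, 0.02–20 µM confirmation series. Incubation: compound exposure 24 h at 37°C. Detection: beta-catenin immunostaining with DAPI counterstain, 20x imaging, 6 fields/well. Read-out basis: Nuclear/cytoplasmic beta-catenin signal ratio, % activation.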
STAT1 inh – reduces IFN-gamma driven STAT1 reporter signal; NIH 3T3 STAT1-luciferase reporter, luminescence; hit rate 0.35% among 200,000; AID 920; inhibition, % at 5.5 µM;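 active = inhibition above a set limit, the mean inhibition across all tested compounds plus 3 SD, cut at about 34% in these data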
STAT3 act – increases IL-6 driven STAT3 reporter signal; hit rate 0.91% among 190,000; activation (% of control), % at 5.6 µM; AID 871; U3A cells, IL-6 STAT3-luciferase reporter, luminescence; 100% = signal with IL-6 EC80 alone;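 active = activation above the screen-wide mean of compound activation plus 3 SD, cut at about 130% in these data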
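Assay system – human STAT1-deficient U3A cells with stable STAT3-luciferase reporter · Also added – IL-6 (33 ng/mL) · Schedule – compound 1 h, then IL-6 6 h at 37 °C · Technique – reporter luminescence signal · Evaluation – % activation versus median of IL-6-stimulated wells · Benchmarks – IL-6-only wells as 100% reference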
MT stabilizer – microtubule stabilizers in HeLa cells | hit rate 0.83% among 200,000 | HeLa tubulin immunostaining HCS, 24 h; share of cells brighter than vehicle mean+2SD | % tubulin-high responders, % at 10 µM;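 active = plate Z-score above 3 for both tubulin-high and condensed-nucleus cell shares, with cell loss under 80%, at 10 µM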;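 also: anti alpha tubulin signal scored within the nucleus-defined area of each cell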
STAT3 inh-1 – STAT3 signaling inhibition. U3A cells, IL-6 STAT3-luciferase reporter, luminescence; host cell line lacks STAT1. inhibition, % at 5.5 µM. AID 862. hit rate 0.89% among 190,000;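 active = inhibition above the mean inhibition across all screened compounds plus 3 SD, cut at about 44% in these data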
STAT3 inh-2 – confirmation of STAT3 signaling inhibitors. shares compounds with STAT3 inh-1. U3A cells, IL-6 STAT3 luciferase reporter, luminescence; cell line lacks STAT1. inhibition, % at 5.7 µM. hit rate 45% among 1,200. AID 1265;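 active = inhibition above the hit cutoff computed for the primary STAT3 screen, cut at about 44% in these data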
NFkB inh STAT3ct – NF-kappaB inhibition in STAT3 inhibitor counter-screen; shares compounds with STAT3 inh-1; HEK293T NF-kB luciferase reporter, TNF-alpha induced; inhibition, % at 5.7 µM; hit rate 36% among 1,200; AID 1308;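 active = inhibition above the mean of solvent-only control wells plus 3 SD, cutoff set per campaign, cut at about 13% in these data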
STAT1 inh STAT3c – counter-screen for STAT3 inhibitors: STAT1 inhibition. shares compounds with STAT3 inh-1. NIH 3T3 STAT1-luciferase reporter, IFN-gamma induced, luminescence. inhibition, % at 5.7 µM. hit rate 27% among 1,200;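 active = inhibition above the mean plus 3 SD of solvent-only control wells, limit set per screening run, cut at about 16% in these data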
Large screens that a line does not name were inactive (follow-up assays come after a bar, where shown).

O=C(c1ccc(CS(=O)(=O)c2ccc(Br)cc2)o1)N1CCC2(CC1)OCCO2	none
CCCCn1c(O)c(C(C)=NC(C)c2ccccc2)c(=O)[nH]c1=O (configuration not stated)	none
CN1CCN(Cc2cc(C(C)(C)C)c(O)c(C(C)(C)C)c2)CC1	none (no result: bCat nuc transl)
CN(C)c1ccc(/C=C2/C(=N\O)C3CCN2CC3)cc1	none (no result: STAT1 inh, STAT3 act, MT stabilizer, STAT3 inh-1)
O=c1cccc2n1C[C@H]1C[C@@H]2CN2CCCC[C@@H]12	none (no result: STAT1 inh, STAT3 act, MT stabilizer, STAT3 inh-1)
Cn1c(O)c(C=NCCN2CCNCC2)c(=O)[nH]c1=O	none (no result: STAT1 inh, STAT3 act, MT stabilizer, STAT3 inh-1)
CC(=O)OC(C)(C)/C=C/C(=O)[C@](C)(O)[C@H]1[C@H](O)C[C@@]2(C)[C@@H]3CC=C4[C@H](C[C@H](O)C(=O)C4(C)C)[C@]3(C)C(=O)C[C@]12C	MT stabilizer 40 (no result: bCat nuc transl)
COc1cccc(NP(=O)(Oc2ccc(Cl)cc2)Oc2ccc(Cl)cc2)c1	bCat nuc transl 90
Cc1cccn2c(=O)c3cc(C(=O)N4CCC5(CC4)OCCO5)n(C)c3nc12	MT stabilizer 34
CCCCn1c(O)c(C(CC)=Nc2ccc(OCC)cc2)c(=O)[nH]c1=O	none
c1ccc(P(c2ccccn2)c2ccccn2)cc1	none
O=C(c1cc2c(s1)-c1ccccc1OC2)N1CCC2(CC1)OCCO2	MT stabilizer 54
CCN1/C(=C\C=C\C2=[N+](CC)c3ccccc3C2(C)C)C(C)(C)c2ccccc21	STAT1 inh 56, STAT3 inh-1 100 (no result: bCat nuc transl)
O=C(Nc1ccc(Cl)cc1)Nc1nccs1	MT stabilizer 46
COc1ccc(C)cc1NC1=NC(C)(C)CS1	none
CC(=O)N1N=C(c2cccnc2)OC1c1ccccc1Cl (configuration not stated)	none (no result: STAT1 inh, STAT3 act, MT stabilizer, STAT3 inh-1)
CCCCn1c(O)c(C(CC)=NC(C)c2ccccc2)c(=O)[nH]c1=O (configuration not stated)	MT stabilizer 47 (no result: bCat nuc transl)
O=c1[nH]cc(COCC(F)(F)C(F)(F)C(F)(F)F)c(=O)[nH]1	none
Cc1ccc2nc(N3CCC(C(=O)N4CCC5(CC4)OCCO5)CC3)sc2c1	none
O=c1c2ccccc2nc(Cc2cccc([N+](=O)[O-])c2)n1-c1ccc(O)cc1	none (no result: STAT1 inh, STAT3 act, MT stabilizer, STAT3 inh-1)
CC(=O)c1cn(Cc2ccccc2C#N)c2ccccc12	STAT3 inh-1 66 | STAT3 inh-2 75 | NFkB inh STAT3ct 29 | STAT1 inh STAT3c 21
CCC(=NCCc1c[nH]c2ccccc12)c1c(O)n(C)c(=O)n(C)c1=O	STAT3 inh-1 44 | STAT3 inh-2 47 | NFkB inh STAT3ct inactive | STAT1 inh STAT3c 20
CCCCn1c(O)c(C(CC)=Nc2ccc(OC)cc2OC)c(=O)[nH]c1=O	MT stabilizer 29
O=C1C=Cc2ccccc2C1=O	STAT3 act 141 (no result: bCat nuc transl)
CCN(CC)P(c1n(C)cc[n+]1C)N(CC)CC	none
COc1ccc(-n2cnc3cc(C(=O)N4CCC5(CC4)OCCO5)ccc32)cc1	MT stabilizer 13
CCC(=NCCc1c[nH]c2ccccc12)c1c(O)n(-c2ccc(C)cc2)c(=O)[nH]c1=O	none
c1ccc2c(CNC3CCCCC3)c[nH]c2c1	STAT3 act 137 (no result: bCat nuc transl)
CN(C)c1ccc(/C=C/c2cc[n+](C)c3ccccc23)cc1	STAT3 inh-1 72
Cc1ccc(/C=C2\C(=O)NC(=S)N(c3ccccc3F)C2=O)s1	MT stabilizer 33
O=C1CN=C(c2cccs2)c2c(sc3c2CCCC3)N1	MT stabilizer 54
COC(=O)c1ccc(C(C(=O)NC2CCCCC2)N(CCN2CCOCC2)C(=O)Cc2cccs2)cc1 (configuration not stated)	none
N=c1c2c(n(Cc3ccc(Cl)cc3Cl)c3c1CCC3)CCCC2	STAT3 inh-1 51
CCN(CC)c1ccc(N=Cc2c(O)n(-c3ccccc3C)c(=O)[nH]c2=O)cc1	none (no result: bCat nuc transl)
COc1cccc(OC)c1C1=NCC(=O)Nc2c1oc1ccc(Br)cc21	MT stabilizer 14
O=C(c1ccc2c(c1)ncn2C1CCCCCC1)N1CCC2(CC1)OCCO2	none
O=C1CN=C(c2ccccc2)c2oc3ccc(Br)cc3c2N1	none
C[C@@H]1O[C@@H](O[C@H]2C[C@@H](O)[C@]3(CO)[C@H]4[C@H](O)C[C@]5(C)[C@@H](C6COC(=O)C6)CC[C@]5(O)[C@@H]4CC[C@]3(O)C2)[C@H](O)[C@H](O)[C@H]1O (some centres not stated)	STAT3 inh-1 56 (no result: bCat nuc transl) | STAT3 inh-2 inactive | NFkB inh STAT3ct inactive | STAT1 inh STAT3c inactive
CN(Cc1c[nH]c2ccccc12)C1CCCCC1	none
O=C(C(=O)N1CCOCC1)c1cn(Cc2ccc(F)cc2)c2ccccc12	none (no result: STAT1 inh, STAT3 act, MT stabilizer, STAT3 inh-1)
O=c1cccc2n1CC1CC2CN(S(=O)(=O)c2ccc(F)cc2)C1 (configuration not stated)	none
COC(=O)C1=Nc2ccccc2/C1=C\c1c(O)n(-c2ccc(Br)cc2)c(=O)[nH]c1=O	none
O=C(C1CCN(c2nc3ccc(Br)cc3s2)CC1)N1CCC2(CC1)OCCO2	STAT3 inh-1 63 (no result: bCat nuc transl) | STAT3 inh-2 66 | NFkB inh STAT3ct inactive | STAT1 inh STAT3c inactive
O=C(CCS(=O)(=O)c1ccc(Br)cc1)N1CCC2(CC1)OCCO2	STAT1 inh 48
O=c1[nH]c(=O)n(-c2ccccc2)c(O)c1/C=C1/C(c2ccccc2)=Nc2ccccc21	bCat nuc transl 80, MT stabilizer 31
CC1(C)N=C(c2ccccc2)[C@@H]2C(c3ccc([N+](=O)[O-])cc3)N21 (some centres not stated)	none
O=C(N/N=C/c1c(O)n(Cc2ccc(F)cc2)c(=O)[nH]c1=O)c1ccccc1O	MT stabilizer 14
CCC(=NCCCN1CCOCC1)c1c(O)n(-c2ccccc2C)c(=O)[nH]c1=O	none (no result: STAT1 inh, STAT3 act, MT stabilizer, STAT3 inh-1)
CC(C(=O)c1c[nH]c2ccccc12)N1CCc2ccccc2C1 (configuration not stated)	STAT3 act 134
CC(C)(C)c1cc([N+](=O)[O-])cc(C(C)(C)C)c1O	STAT1 inh 59, STAT3 inh-1 60
CN1CC=C(c2c[nH]c3ccccc23)CC1	none
CCOc1ccc2nc(N=Nc3c(O)[nH]c(=S)[nH]c3=O)sc2c1	none
CCOc1ccccc1-n1c(O)c(C=Nc2ccc(N(CC)CC)cc2)c(=O)[nH]c1=O	MT stabilizer 22
CCn1nc(/C=C/c2ccccc2)nc2c(=O)n(C)c(=O)nc1-2	STAT1 inh 86, MT stabilizer 28, STAT3 inh-1 74
